Measurements from publication PMC4791037 (Environmental science & technology, 2015).

What was measured:
[1] = tested on: genomic DNA damage in Chinese hamster ovary (CHO) cell line AS52, clone 11-4-8; assay: Single cell gel electrophoresis; assay type: cell-based; conditions: CHO cells, 4 h; for GTI (±SE), genotoxicity index: mean bootstrap value, calculated as (50%TDNA)^−1(10^3)
Summary of the method: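 CHO AS52 clone 11-4-8 cells (Ham's F12, 5% FBS, 37 °C, 5% CO2) exposed to test compound, then run in microplate comet assay. %Tail DNA scored only over concentrations with viability >70%. Microgel means were averaged per concentration and tested by one-way ANOVA with Holm-Sidak versus control (P ≤ 0.05). 50% Tail DNA concentration came from regression. Bootstrap replicates gave GTI values (1/M).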

[2] = tested on: Chinese hamster ovary (CHO) cell line AS52, clone 11-4-8; assay: CHO cell chronic cytotoxicity assay; assay type: cell-based; conditions: mean bootstrap value, calculated as (LC50)^−1(10^3); CHO cells, 72 h
[3] = CHO cell chronic cytotoxicity assay; assay type: cell-based, Chinese hamster; conditions: Chinese hamster, CHO cells, line AS52, clone 11-4-8

O=CCBr [BAL, bromoacetaldehyde]
GTI (±SE), genotoxicity index [1]: 2.68 ± 0.11 M⁻¹ | CTI (±SE), cytotoxicity index [2]: 64.6 ± 3.5 M⁻¹

O=CC(Cl)Br (stereo not shown) [BCAL, bromochloroacetaldehyde]
GTI (±SE), genotoxicity index [1]: 1.61 ± 0.21 M⁻¹ | CTI (±SE), cytotoxicity index [2]: 207.4 ± 11.0 M⁻¹

O=CC(Cl)(Cl)Br [BDCAL, bromodichloroacetaldehyde]
GTI (±SE), genotoxicity index [1]: 2.24 ± 0.05 M⁻¹ | CTI (±SE), cytotoxicity index [2]: 51.1 ± 4.3 M⁻¹

O=CC(Br)Br [DBAL, dibromoacetaldehyde]
GTI (±SE), genotoxicity index [1]: 9.11 ± 0.60 M⁻¹ | CTI (±SE), cytotoxicity index [2]: 207.5 ± 2.1 M⁻¹

O=CC(Cl)(Br)Br [DBCAL, dibromochloroacetaldehyde]
GTI (±SE), genotoxicity index [1]: 6.99 ± 0.28 M⁻¹ | CTI (±SE), cytotoxicity index [2]: 200.2 ± 1.4 M⁻¹

O=CC(Cl)Cl [DCAL, dichloroacetaldehyde]
GTI (±SE), genotoxicity index [1]: 1.26 ± 0.03 M⁻¹ | CTI (±SE), cytotoxicity index [2]: 35.7 ± 0.8 M⁻¹

O=CCI [IAL, iodoacetaldehyde]
GTI (±SE), genotoxicity index [1]: 0.96 ± 0.03 M⁻¹ | CTI (±SE), cytotoxicity index [2]: 170.4 ± 7.3 M⁻¹

O=CC(Br)(Br)Br [TBAL, tribromoacetaldehyde]
GTI (±SE), genotoxicity index [1]: 3.00 ± 0.03 M⁻¹ | CTI (±SE), cytotoxicity index [2]: 279.8 ± 4.8 M⁻¹ | CC50 at 72 h [3]: 3.58 µM

O=CC(Cl)(Cl)Cl [TCAL, trichloroacetaldehyde]
genotoxicity (result in words) ([1]; SCGE assay): not genotoxic | CTI (±SE), cytotoxicity index [2]: 0.94 ± 0.03 M⁻¹
